Values after ≈ are worked out from the molar mass of the structure shown. Active and inactive are the calls of the source. The rule behind the calls is not given here.
Legend:
[1] = Antibacterial activity against Clostridium difficile ATCC 43255 by broth microdilution method; type: functional; settings: Clostridioides difficile
In short: (§1)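 MIC by CLSI broth microdilution (M07-A8 for aerobes; M11-A7 for anaerobes).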

[2] = system: Staphylococcus aureus; test: Antibacterial activity against methicillin-resistant Staphylococcus aureus isolate AKH Vienna A4.018 by broth microdilution method; type: functional
In short: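 Broth microdilution MIC following CLSI M07-A8 (2009) and M11-A7 guidelines.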

[3] = system: Enterococcus faecium; test: Antibacterial activity against Enterococcus faecium 7130724 by broth microdilution method; type: functional; in short: as §1
[4] = system: Streptococcus pyogenes; test: Antibacterial activity against Streptococcus pyogenes ATCC BAA-595 by broth microdilution method; type: functional; in short: as §1
[5] = system: Enterococcus faecalis; test: Antibacterial activity against Enterococcus faecalis ATCC 29212 by broth microdilution method; type: functional; in short: as §1
[6] = system: Enterococcus faecalis; test: Antibacterial activity against Enterococcus faecalis isolate NB04025 infected in iv dosed CD1 mouse assessed as protection from lethal infection after 5 days; type: functional; settings: for ED50: 120 h
In short: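 Female CD1 mice (21−25 g) infected ip with 1 × 10^8 CFU/mouse in 50% sterile rat fecal extract (10−100× minimal lethal dose). Single iv tail-vein bolus immediately after inoculation, several dose levels, six mice per group. Observed 5 days with implanted temperature transponders; moribund mice euthanized. ED50 with 95% CI from day-5 survival by probit analysis.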

[7] = system: Staphylococcus aureus; test: Antibacterial activity against Staphylococcus aureus ATCC 49951 infected in iv dosed CD1 mouse assessed as protection from lethal infection administered 1 hr and 5 hrs post-infection measured after 5 days; type: functional; settings: for ED50: ATCC 49951, iv
In short: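 Female CD1 mice (21−25 g) infected ip with 1 × 10^8 CFU/mouse in 0.9% NaCl (10−100× minimal lethal dose). iv tail-vein bolus at 1 and 5 h post-inoculation, several dose levels, six mice per group. Watched 5 days with body temperature monitoring; moribund animals euthanized. ED50 with 95% CI from day-5 survival by probit analysis.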

[8] = system: Escherichia coli; test: Inhibition of elongation factor Tu-mediated protein synthesis in Escherichia coli S30 extract after 2 hrs by luciferase reporter gene assay
In short: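 Coupled transcription/translation in E. coli S30 extract with pBESTluc template DNA, methionine-minus and cysteine-minus amino acid mixes, and S30 premix; test agent added as 40× stock in 20 μL reactions. Incubated 2 h at 37 °C; luciferase formed was read by luminescence after adding an equal volume of SteadyGlo reagent. Kirromycin and puromycin were positive controls; ampicillin was the negative control.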

[9] = Chemical stability of the compound in HCl at room temperature; type: physicochemical; settings: buffer
[10] = Chemical stability of the compound in MeOH at room temperature; type: physicochemical
[11] = Chemical stability of the compound in MeOH at 50 degC; type: physicochemical
[12] = Solubility of the compound in DMSO solution; type: physicochemical
[13] = Chemical stability of the compound in water at room temperature; type: physicochemical; settings: buffer
[14] = Solubility of the compound in DMF solution; type: physicochemical
[15] = Chemical stability of the compound in water at 50 degC; type: physicochemical; settings: buffer
[16] = Chemical stability of the compound in HCl at 50 degC; type: physicochemical; settings: buffer
[17] = Half life in Sprague-Dawley rat at 1 mg/kg, iv; type: ADME, organism-based; design: dose 1 mg/kg, route intravenous; settings: in vivo
In short: (§2)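 Intravenous PK (N = 2) in male Sprague−Dawley rats (220−270 g, about 6−10 weeks old) with dual jugular vein cannulas. Rats were fasted overnight before dosing and for 8 h after. Blood was collected into K2EDTA tubes and plasma was assayed by LC-MS/MS.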

[18] = system: Staphylococcus aureus; test: Antibacterial activity against Staphylococcus aureus ATCC 49951; type: functional
[19] = system: Enterococcus faecalis; test: Antibacterial activity against Enterococcus faecalis isolate NB04025; type: functional
[20] = system: Enterococcus faecalis; test: Ratio of daptomycin ED50 to compound ED50 for Enterococcus faecalis isolate NB04025 infected in iv dosed CD1 mouse; type: functional
In short: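 Female CD1 mice (21−25 g) infected intraperitoneally with 1 × 10^8 CFU/mouse E. faecalis in 50% sterile rat fecal extract. Single iv tail-vein bolus given immediately after inoculation, at several dose levels, to groups of six mice. Vehicle was 5% DMA, 30% PEG400, 10% cremophor EL, 5% 0.1 N NaOH and 50% pH 7.4 buffer; daptomycin was given in saline. Survival followed 5 days; ED50 with 95% CI by probit analysis of day-5 survival.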

[21] = AUC in Sprague-Dawley rat at 1 mg/kg, iv; type: ADME, organism-based; design: dose 1 mg/kg, route intravenous; settings: plasma; in short: as §2
[22] = Clearance in Sprague-Dawley rat at 1 mg/kg, iv; type: ADME, organism-based; design: dose 1 mg/kg, route intravenous; settings: in vivo; in short: as §2
[23] = Volume of distribution at steady state in Sprague-Dawley rat at 1 mg/kg, iv; type: ADME, organism-based; design: dose 1 mg/kg, route intravenous; settings: in vivo, read-out: Vdss; in short: as §2

Row | SMILES | MIC [1] [µg/mL] | MIC [2] [µg/mL] | MIC [3] [µg/mL] | MIC [4] [µg/mL] | MIC [5] [µg/mL] | also measured
1 | Cc1sc2nc1C(=O)N[C@@H]([C@H](O)c1ccccc1)c1nc(cs1)C(=O)N[C@@H](Cc1ccc(O)cc1)C(=O)N[C@@H]([C@@H](C)[C@@H](O)CCl)c1nc(cs1)-c1nc(cs1)-c1nc(-c3nc(C(N)=O)cs3)ccc1-c1nc(cs1)C(=O)N[C@H]2CC(N)=O | 0.25 (≈ 0.202 µM) | 0.5 (≈ 0.404 µM) | 0.5 (≈ 0.404 µM) | 2 (≈ 1.62 µM) | 0.25 (≈ 0.202 µM) | 
2 | CCCCCCCCCC(=O)N[C@@H](Cc1c[nH]c2ccccc12)C(=O)N[C@H](CC(N)=O)C(=O)N[C@@H](CC(=O)O)C(=O)N[C@@H]1C(=O)NCC(=O)N[C@@H](CCCN)C(=O)N[C@@H](CC(=O)O)C(=O)N[C@H](C)C(=O)N[C@@H](CC(=O)O)C(=O)NCC(=O)N[C@H](CO)C(=O)N[C@@H]([C@H](C)CC(=O)O)C(=O)N[C@@H](CC(=O)c2ccccc2N)C(=O)O[C@@H]1C |  |  |  |  |  | Activity [6]: Dose-dependent effect; ED50 [6]: 3 mg/kg; Activity [7]: Dose-dependent effect; ED50 [7]: 0.3 mg/kg
3 | Cc1sc2nc1C(=O)NCc1nc(cs1)C(=O)N[C@@H](Cc1ccc(O)cc1)C(=O)N1C[C@H](O)[C@H](C)[C@H]1c1nc(cs1)-c1nc(cs1)-c1nc(-c3nc(C(N)=O)cs3)ccc1-c1nc(cs1)C(=O)N[C@H]2CC(N)=O |  | 2 (≈ 1.83 µM) | 4 (≈ 3.66 µM) | > 32 | 4 (≈ 3.66 µM) | 
4 | Cc1sc2nc1C(=O)N[C@@H]([C@H](O)c1ccccc1)c1nc(cs1)C(=O)N[C@@H](Cc1ccc(O)cc1)C(=O)N[C@@H]([C@@H](C)[C@@H](O)CN)c1nc(cs1)-c1nc(cs1)-c1nc(-c3nc(C(N)=O)cs3)ccc1-c1nc(cs1)C(=O)N[C@H]2CC(N)=O | 1 (≈ 0.821 µM) | 2 (≈ 1.64 µM) | 1 (≈ 0.821 µM) | > 32 | 1 (≈ 0.821 µM) | 
5 | C=C(NC(=O)c1csc(-c2ccc3c(n2)-c2csc(n2)-c2csc(n2)[C@H]([C@@H](C)[C@@H]2CO2)NC(=O)[C@H](Cc2ccc(OC)cc2)NC(=O)c2csc(n2)[C@H]([C@H](O)c2ccccc2)NC(=O)c2nc(sc2C)[C@H](CC(N)=O)NC(=O)c2csc-3n2)n1)C(=O)NC(=C)C(=O)OC | 1 (≈ 0.731 µM) | > 32 | 8 (≈ 5.85 µM) | > 32 | 8 (≈ 5.85 µM) | inhibition [8]: inactive
6 | C=C(NC(=O)C(=C)NC(=O)c1csc(-c2ccc3c(n2)-c2csc(n2)-c2csc(n2)[C@H]([C@@H](C)[C@@H]2CO2)NC(=O)[C@H](Cc2ccc(O)cc2)NC(=O)c2csc(n2)[C@H]([C@H](O)c2ccccc2)NC(=O)c2nc(sc2C)[C@H](CC(N)=O)NC(=O)c2csc-3n2)n1)C(=O)O [THIOMURACIN A] | 0.03 (≈ 0.0224 µM) | 0.5 (≈ 0.373 µM) | 0.5 (≈ 0.373 µM) | 0.5 (≈ 0.373 µM) | 0.5 (≈ 0.373 µM) | Stability [9]: Stable; Stability [10]: Stable; Stability [11]: Unstable; solubility [12]: soluble; Stability [13]: Stable; solubility [14]: soluble; Stability [15]: Unstable; Stability [16]: Unstable
7 | C=C(NC(=O)c1csc(-c2ccc3c(n2)-c2csc(n2)-c2csc(n2)[C@H]([C@@H](C)[C@@H]2CO2)NC(=O)[C@H](Cc2ccc(O)cc2)NC(=O)c2csc(n2)[C@H]([C@H](O)c2ccccc2)NC(=O)c2nc(sc2C)[C@H](CC(N)=O)NC(=O)c2csc-3n2)n1)C(=O)NC(=C)C(=O)OC | 1 (≈ 0.739 µM) | > 32 | 8 (≈ 5.91 µM) | > 32 | 8 (≈ 5.91 µM) | inhibition [8]: inactive
8 | C=C(NC(=O)c1csc(-c2ccc3c(n2)-c2csc(n2)-c2csc(n2)[C@H]([C@@H](C)[C@@H]2CO2)NC(=O)[C@H](Cc2ccc(OC(C)=O)cc2)NC(=O)c2csc(n2)[C@H]([C@H](OC(C)=O)c2ccccc2)NC(=O)c2nc(sc2C)[C@H](CC(N)=O)NC(=O)c2csc-3n2)n1)C(=O)NC(=C)C(=O)OC | > 4 | > 32 | 32 (≈ 22.3 µM) | > 32 | 32 (≈ 22.3 µM) | inhibition [8]: inactive
9 | Cc1sc2nc1C(=O)N[C@@H]([C@H](O)c1ccccc1)c1nc(cs1)C(=O)N[C@@H](Cc1ccc(O)cc1)C(=O)N[C@@H]([C@@H](C)[C@@H]1CO1)c1nc(cs1)-c1nc(cs1)-c1nc(-c3nc(C(N)=O)cs3)ccc1-c1nc(cs1)C(=O)N[C@H]2CC(N)=O | 0.003 (≈ 0.0025 µM) | 0.5 (≈ 0.417 µM) | 0.125 (≈ 0.104 µM) | 2 (≈ 1.67 µM) | 0.25 (≈ 0.208 µM) | 
10 | Cc1sc2nc1C(=O)N[C@@H]([C@H](O)c1ccccc1)c1nc(cs1)C(=O)N[C@@H](Cc1ccc(O)cc1)C(=O)N1C[C@H](O)[C@H](C)[C@H]1c1nc(cs1)-c1nc(cs1)-c1nc(-c3nc(C(N)=O)cs3)ccc1-c1nc(cs1)C(=O)N[C@H]2CC(N)=O | < 0.008 | 0.25 (≈ 0.208 µM) | 0.5 (≈ 0.417 µM) | 1 (≈ 0.833 µM) | 0.25 (≈ 0.208 µM) | half-life [17]: 3.4 h; MIC [18]: 1 µg/mL (≈ 0.833 µM); Activity [6]: Dose-dependent effect; ED50 [6]: 1.5 mg/kg; MIC [19]: 0.125 µg/mL (≈ 0.104 µM); Ratio ED50 [20]: 2; AUC [21]: 1.35 µM·h; Activity [7]: Dose-dependent effect; ED50 [7]: 8 mg/kg; clearance [22]: 10.1 mL/min/kg; Vd [23]: 0.134 L/kg
11 | Cc1sc2nc1C(=O)N[C@@H]([C@H](O)c1ccccc1)c1nc(cs1)C(=O)N[C@@H](Cc1ccc(O)cc1)C(=O)N[C@@H]([C@@H](C)[C@@H](O)CO)c1nc(cs1)-c1nc(cs1)-c1nc(-c3nc(C(N)=O)cs3)ccc1-c1nc(cs1)C(=O)N[C@H]2CC(N)=O | 2 (≈ 1.64 µM) | > 32 | > 32 | > 32 | > 32 | 
